Data set [1] relates to Gerbillinae. Kind of data set: Inhibition of [Sar9, Met(O2)11]SP-induced foot tapping in gerbil at 1 mg/kg, sc relative to CP-122721. The conditions noted are these: for inhibition (INH) / inhibition in vivo at 1 mg/kg: dose 1 mg/kg, route subcutaneous; for % inhibition at 1 mg/kg / inhibition in vivo at 1 mg/kg: Gerbillinae, sc.
For data set [2], the target named is T1, Cytochrome P450 2D6 (Homo sapiens, UniProt P10635). Kind of data set: (§1) Inhibition of human CYP2D6 at 5 uM. The class given is ADME. The conditions noted are these: 5 µM.
The subject of data set [3] is Gerbillinae. Kind of data set: Inhibition of [Sar9, Met(O2)11]SP-induced foot tapping in gerbil at 0.1 mg/kg, sc relative to CP-122721.
Another data set has as its target Substance-P receptor (Homo sapiens, UniProt P25103). The data set is described as follows: Displacement of [3H]SP from NK1 receptor in human IM9 cells. On the technique in general: Loss of bound radioactivity is the signal in a displacement assay; it reports binding, not function.
Data set [4] concerns the target T1, Cytochrome P450 2D6. Kind of data set: Binding affinity to human CYP2D6 using bufuralol as substrate. In kind it is ADME.
The target in a further data set is CYP2D6 (Homo sapiens, UniProt P10635). The data set is described as §1. The class given is ADME.
The next data set has as its system Liver microsomes. Kind of data set: Metabolic stability in human liver microsome assessed as ratio of half life between CYP2D6-deficient microsome and CYP2D6-deficient microsome with addition of exogenous CYP2D6. The class given is ADME. Summed up: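 Half-lives were measured in CYP2D6-deficient human liver microsomes with and without added exogenous CYP2D6. The value is the ratio of the half-life without CYP2D6 to the half-life with it.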
In general terms: Liver microsomes are vesicles of endoplasmic reticulum, rich in cytochrome P450 enzymes.

The next data set deals with Mustela putorius furo. Kind of data set: Antiemetic activity against cisplatin-induced emesis in sc dosed ferrets. The class given is functional, organism-based. In outline:
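Ferrets were given the test compound sc 30 min before cisplatin (10 mg/kg, ip). Retching and vomiting/gagging episodes were counted against vehicle control. Groups were n = 4–5, data are mean ± SEM, and Student's t-test was used. Results are given as ED90 (mg/kg, sc) or as % inhibition at the stated dose.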

For data set [5], the system named is Gerbillinae. The data set is described as follows: Inhibition of [Sar9, Met(O2)11]SP-induced foot tapping in sc dosed gerbil.
Where [6] appears, read: dose 0.1 mg/kg, route subcutaneous.
The mark [7] stands for this setting: Mustela putorius, sc, read-out: ED90.

Consider 14 molecules from ChEMBL document CHEMBL1155909, “Discovery and stereoselective synthesis of the novel isochroman neurokinin-1 receptor antagonist 'CJ-17,493'” (Bioorg Med Chem, 2008).

Sequence of CYP2D6 (P10635 whole entry): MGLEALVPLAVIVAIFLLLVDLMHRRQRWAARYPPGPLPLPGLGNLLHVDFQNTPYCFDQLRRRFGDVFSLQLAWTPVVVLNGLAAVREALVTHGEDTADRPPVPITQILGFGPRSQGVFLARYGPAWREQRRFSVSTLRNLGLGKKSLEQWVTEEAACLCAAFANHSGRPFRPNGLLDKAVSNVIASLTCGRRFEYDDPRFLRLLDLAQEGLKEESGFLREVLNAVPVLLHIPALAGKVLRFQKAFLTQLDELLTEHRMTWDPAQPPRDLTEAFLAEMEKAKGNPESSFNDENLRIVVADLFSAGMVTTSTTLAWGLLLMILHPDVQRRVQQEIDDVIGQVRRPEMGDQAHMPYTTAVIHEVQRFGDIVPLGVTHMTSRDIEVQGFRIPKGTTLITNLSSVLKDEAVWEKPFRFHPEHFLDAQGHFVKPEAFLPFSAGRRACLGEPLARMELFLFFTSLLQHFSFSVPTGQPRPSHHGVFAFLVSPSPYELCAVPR
T1 sequence (P10635 whole entry): as above
Sequence of Substance-P receptor (P25103 whole entry): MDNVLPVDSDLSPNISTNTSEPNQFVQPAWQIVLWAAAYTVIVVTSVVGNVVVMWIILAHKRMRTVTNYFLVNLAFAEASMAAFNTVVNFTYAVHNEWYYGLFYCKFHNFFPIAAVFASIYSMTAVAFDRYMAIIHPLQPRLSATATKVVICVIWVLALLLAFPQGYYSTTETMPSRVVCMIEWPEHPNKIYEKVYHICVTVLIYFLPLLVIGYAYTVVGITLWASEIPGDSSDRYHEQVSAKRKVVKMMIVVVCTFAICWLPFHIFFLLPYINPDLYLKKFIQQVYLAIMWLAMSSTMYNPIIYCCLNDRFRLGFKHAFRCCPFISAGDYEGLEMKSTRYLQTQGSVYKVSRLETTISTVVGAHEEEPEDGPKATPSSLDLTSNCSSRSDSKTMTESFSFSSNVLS

In the case of `COc1cc2c(cc1CN[C@H]1CCCN[C@H]1c1ccccc1)C(C)(C(F)(F)F)CCC2` (mixture of isomers; 20), the “inhibition (INH)” value is reported as 65% with Gerbillinae [1], 42% at Cytochrome P450 2D6 [2] and 0% in the data set on Gerbillinae [3] (setting [6]). For the same molecule, on Substance-P receptor, the IC50 – broadly, the point on the concentration scale where inhibition reaches its midpoint – was below 0.1 nM.

For the molecule `COc1cc2c(cc1CN[C@H]1CCCN[C@H]1c1ccccc1)C(C(F)(F)F)CC2` (mixture of isomers; 11), in the data set on Gerbillinae [1], the % inhibition (usually how much of the control response was suppressed) at 1 mg/kg was found to be 88%. The Ki (commonly the dissociation constant of the complex between target and ligand, obtained from inhibition or displacement) on Cytochrome P450 2D6 [4] is 520 nM. Further, on CYP2D6, at 5 µM the inhibition was 75.9%. Besides, the % inhibition at 0.1 mg/kg in the data set with Gerbillinae [3] (Gerbillinae, sc) came to 79%. The Ratio with Liver microsomes is listed as 10.6. Moreover, on Substance-P receptor, the IC50 stood at 0.4 nM.

The molecule `COc1ccc(C(C)C)cc1CN[C@H]1C2CCN(CC2)[C@H]1C(c1ccccc1)c1ccccc1` [EZLOPITANT] came in with a Ki on Cytochrome P450 2D6 [4] of 420 nM. In addition, the inhibition (usually the share of the control response that was lost under treatment) at 5 µM against CYP2D6 came out at 64.1%. Moreover, the ED90 in the data set on Mustela putorius furo (setting [7]) amounted to 2.1 mg/kg. In addition, the Ratio in the data set with Liver microsomes is reported as 1.8.

Molecule `COc1cc2c(cc1CN[C@H]1CCCN[C@H]1c1ccccc1)C(C(F)(F)F)CCC2` (mixture of isomers; 18) gave an inhibition at 5 µM against CYP2D6 of 85.4%. At Substance-P receptor, the IC50 was below 0.1 nM.

`COc1ccc(C(C)C(F)(F)F)cc1CN[C@H]1CCCN[C@H]1c1ccccc1` (mixture of isomers) yielded a Ki on Cytochrome P450 2D6 [4] of 840 nM. For the same molecule, at 5 µM the inhibition on CYP2D6 was 65.9%. Besides, in the data set on Mustela putorius furo, the ED90 was 0.3 mg/kg and the ED100 entry was “>=1 mg kg-1”. Further, in the data set with Liver microsomes, the Ratio stood at 2.2. Besides, the ED50 – broadly, the midpoint of the dose-response relation – with Gerbillinae [5] came out at 0.82 mg/kg. On Substance-P receptor, this molecule yielded an IC50 of 0.4 nM.

Take `COc1ccc(C(OC)C(F)(F)F)cc1CN[C@H]1CCCN[C@H]1c1ccccc1` (mixture of isomers): at 1 mg/kg the inhibition in vivo with Gerbillinae [1] was 67%. At CYP2D6, this molecule registered an inhibition at 5 µM of 92.9%. Besides, the IC50 at Substance-P receptor is below 0.1 nM.

For the molecule `COc1ccc(C(C(F)(F)F)C(F)(F)F)cc1CN[C@H]1CCCN[C@H]1c1ccccc1`, at Cytochrome P450 2D6 [4], the affinity corresponds to a Ki of 2100 nM. At 5 µM the inhibition on CYP2D6 was 43.1%. In the data set with Mustela putorius furo, the ED100 was 0.9 mg/kg. Further, in the data set on Mustela putorius furo (setting [7]), the ED90 was 0.48 mg/kg. In addition, the Ratio in the data set with Liver microsomes came to 2. Moreover, in the data set on Gerbillinae [5], the ED50 was 0.33 mg/kg. Besides, the IC50 at Substance-P receptor is below 0.1 nM.

As to `COc1cc2c(cc1CN[C@H]1CCCN[C@H]1c1ccccc1)[C@@](C)(C(F)(F)F)OCC2`, at Substance-P receptor, the IC50 is 0.34 nM.

Turning to `COc1ccc(C(C)(C)C(F)(F)F)cc1CN[C@H]1CCCN[C@H]1c1ccccc1`, affinity at Cytochrome P450 2D6 [4] was put at a Ki of 1340 nM. At CYP2D6, this molecule had an inhibition at 5 µM of 54.8%. In the data set with Mustela putorius furo, this molecule came in with an ED100 of 1 mg/kg. Moreover, the ED90 in the data set on Mustela putorius furo (setting [7]) worked out at 0.21 mg/kg. Also, the Ratio in the data set with Liver microsomes was 1.16. Also, in the data set on Gerbillinae [5], the ED50 was determined as 0.12 mg/kg. This molecule also came in with an IC50 at Substance-P receptor of 0.2 nM.

Take `COc1ccc(OC(F)(F)F)cc1CN[C@H]1CCCN[C@H]1c1ccccc1`: in the data set with Mustela putorius furo, the ED100 result was “>=0.3 mg kg-1”. The ED90 with Mustela putorius furo (setting [7]) came out at 0.09 mg/kg. The same molecule yielded an ED50 in the data set with Gerbillinae [5] of 0.28 mg/kg.

Turning to `COc1cc2c(cc1CN[C@H]1CCCN[C@H]1c1ccccc1)C(C)(C(F)(F)F)CCC2` (mixture of isomers; 19), the “inhibition (INH)” value in the data set with Gerbillinae [1] is 85%; with Gerbillinae [3] (setting [6]), 21%. In addition, the Ratio with Liver microsomes amounted to 1.58. In addition, on Substance-P receptor, the IC50 was found to be 0.21 nM.

In the data set with Gerbillinae [1], `COc1cc2c(cc1CN[C@H]1CCCN[C@H]1c1ccccc1)C(C)(C(F)(F)F)CC2` (mixture of isomers) had a % inhibition at 1 mg/kg of 80%. The molecule further returned a % inhibition at 0.1 mg/kg with Gerbillinae [3] (Gerbillinae, sc) of 68%. The IC50 on Substance-P receptor is below 0.1 nM.

`COc1ccc(CC(F)(F)F)cc1CN[C@H]1CCCN[C@H]1c1ccccc1` returned an inhibitory constant (Ki) on Cytochrome P450 2D6 [4] of 70 nM. On CYP2D6, this molecule had an inhibition at 5 µM of 95.6%. In the data set on Mustela putorius furo, this molecule gave an ED90 below 0.1 mg/kg and an ED100 of 0.1 mg/kg. Also, in the data set with Liver microsomes, the Ratio is listed as 4.25. This molecule registered an ED50 in the data set with Gerbillinae [5] of 0.03 mg/kg. Further, the IC50 at Substance-P receptor was 0.9 nM.

On to `COc1ccc(C(C)(F)C(F)(F)F)cc1CN[C@H]1CCCN[C@H]1c1ccccc1` (mixture of isomers), for which the inhibition in vivo (usually the percentage by which the read-out fell short of the control) at 1 mg/kg in the data set with Gerbillinae [1] worked out at 57%. This molecule registered an inhibition in vivo at 0.1 mg/kg with Gerbillinae [3] (Gerbillinae, sc, dose 0.1 mg/kg, route subcutaneous) of 30%. On Substance-P receptor, this molecule had an IC50 below 0.1 nM.
